DDE Tn7 FP inh: DD(E)-Tn7 binding inhibition, primary FP screen; inhibition, % at 8.3 µM; FP displacement of FITC-Tn7 peptide from fibrin DD(E); 0% = median of compound wells per plate; P02675; actives 0.13% (n = 370,000); AID 720508;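 active = inhibition above the mean of compounds falling within the control limits plus 3 SD of them, cut at about 14% in these data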
Target sequence (P02675 whole entry, looked up): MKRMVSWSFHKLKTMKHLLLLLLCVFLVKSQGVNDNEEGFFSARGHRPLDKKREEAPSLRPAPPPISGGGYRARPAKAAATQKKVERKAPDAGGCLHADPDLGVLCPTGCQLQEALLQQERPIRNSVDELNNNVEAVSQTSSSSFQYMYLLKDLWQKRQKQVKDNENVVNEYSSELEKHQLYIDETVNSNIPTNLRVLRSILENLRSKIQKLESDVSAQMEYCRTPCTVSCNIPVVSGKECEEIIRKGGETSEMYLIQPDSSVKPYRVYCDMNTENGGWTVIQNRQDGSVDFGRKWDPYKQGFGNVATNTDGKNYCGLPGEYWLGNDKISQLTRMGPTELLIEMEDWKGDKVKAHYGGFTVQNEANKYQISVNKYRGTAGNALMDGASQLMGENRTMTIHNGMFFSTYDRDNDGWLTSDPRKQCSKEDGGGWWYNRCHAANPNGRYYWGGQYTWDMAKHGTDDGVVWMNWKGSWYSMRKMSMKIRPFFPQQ
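Assay system: human fibrin DD(E) protein / Input: 2 µM fibrin DD(E) / Benchmarks: high control of 10 µM Aha-Tn7 peptide / Measured by: fluorescence polarization of the labelled Tn7 tracer / Medium: Tris buffer with calcium and detergent, pH 7.8 / Timing: 10 min compound pre-incubation, 3 h probe incubation at room temperature / Repeats: one replicate per compound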
Neddylation inh: blocks human cullin neddylation; P61081+Q13564; actives 0.58% (n = 360,000); inhibition, % at 25 µM; TR-FRET cullin neddylation, biochemical; in the data active = inhibition above about 36%
PKA-R2B act: activators of human PKA-R2B complex. P22694+P31323. PKA-R2B holoenzyme dissociation, Cy5-IP20 fluorescence polarization; R2B truncated from residue 108, S112A mutant; 0% DMSO only, 100% 113 µM cGMP. activation, % at 11.4 µM. actives 0.079% (n = 340,000);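 active = activation above a cutoff set at the mean over all compounds plus 3 SD, cut at about 18% in these data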;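 also: higher means more holoenzyme dissociation and a rise in polarization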
Tn6 DDE FP: DD(E)-Tn6 binding inhibition, primary FP screen; Fibrin DD(E) TRITC-Tn6 fluorescence polarization displacement; inhibition, % at 8.3 µM; actives 0.21% (n = 370,000); P02675;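 active = inhibition above a per-campaign cutoff: mean of compounds within control limits plus 3 SD, cut at about 15% in these data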
PKA-R1A activ: activates the PKA-R1A holoenzyme complex. P00514+P68181. PKA-R1A dissociation, Cy5-IP20 fluorescence polarization; scaled: DMSO 0%, 113 µM cGMP 100%. activation, % at 11.4 µM. actives 0.083% (n = 340,000);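 active = percent activation above the mean of all tested compounds plus 3 SD, cut at about 19% in these data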;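 also: higher means more PKAc released from R1A so a rise in polarization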
R1A FP artifact: fluorescence polarization artifact in PKA-R1A activator counter-screen; shares compounds with PKA-R1A activ; Cy5-IP20 peptide alone, fluorescence polarization artifact counterscreen; activation, % at 11.4 µM; actives 7% (n = 280); AID 504799;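 active = mean activation over triplicate runs exceeds the adjusted cutoff derived for the parent primary screen, cut at about 19% in these data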;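 also: no PKA protein present so any polarization rise reflects compound interference; higher means stronger polarization artifact and likely false positive in parent screen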
PKA-R1A act conf: confirmation of PKA-R1A complex activators; activation, % at 11.4 µM; Cy5-IP20 fluorescence polarization, PKA-R1A holoenzyme dissociation; shares compounds with PKA-R1A activ; actives 9% (n = 280);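 active = mean activation over replicate wells exceeds the adjusted hit threshold taken from the earlier primary screen, cut at about 20% in these data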
Neddyl inh conf: cullin neddylation inhibition, confirmation; shares compounds with Neddylation inh; TR-FRET cullin neddylation biochemical assay; calls only at 25 µM; actives 13% (n = 1,800); AID 652217; in the data active = inhibition above about 40%;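 also: neddylation substrate is the cullin 1 ring ligase complex with SKP2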
A number is an active result; 0 = inactive; - = not tested or not shown; + = active, no number. Shown are actives, neighbours in structure and some others; about 1% of the full set was active somewhere.

SMILES	DDE Tn7 FP inh	Neddylation inh	PKA-R2B act	Tn6 DDE FP	PKA-R1A activ	R1A FP artifact	PKA-R1A act conf	others
Cc1ccc(CN2CCC2(C)C(=O)NC(C)C)cc1 (stereo unspecified)	0	0	-	0	-	-	-
O=C(CN1C(=O)c2cccnc2C1=O)c1ccccc1	0	0	0	0	20	0	0
CC(NC(=O)NCCCn1ccnc1)(C(F)(F)F)C(F)(F)F	0	0	0	0	21	0	0
COc1ccc(S(=O)(=O)Nc2c(C)cccc2C)cc1-n1cnnn1	0	0	0	0	19	0	0
Cc1c(C(=O)NC2CCCc3ccccc32)cccc1[N+](=O)[O-] (stereo unspecified)	0	0	0	0	23	0	0
CC(C)[C@H](NS(=O)(=O)c1ccc2c(c1)OCCO2)C(=O)OCC(=O)Nc1ccccc1	0	0	0	0	19	0	0
COCCN(CCOc1cc(C)cc(C)c1)Cc1ccc(Cl)cc1	0	0	0	0	20	0	0
O=C(CSc1nc2ccccc2nc1N1CCOCC1)N1CCN(c2cccc(C(F)(F)F)c2)CC1	0	-	-	0	-	-	-
CC(=O)c1ccc(N2CCC(C)CC2)c(F)c1	0	0	0	0	20	0	0
C[C@H]1[C@H](N(C)C)CC[C@@]23CCCN2C(=O)CCC[C@@H]13	0	-	-	0	-	-	-
CC1CCCN(CCC(=O)c2ccc(Br)cc2)C1 (stereo unspecified)	0	0	0	0	19	0	0
COCC(=O)N(C)[C@H]1C[C@H]2c3[nH]c4cccc(-c5cccc(F)c5)c4c3CCN2C(=O)[C@H]1[C@H](C)O	0	-	-	0	-	-	-
CCOC(=O)[C@]12CCCCC/C=C\1N(CCc1ccc(Cl)cc1)C(=O)[C@H]2CC(=O)NCCc1ccccc1OC	0	-	-	0	-	-	-
CC(C)=C(NC(=O)c1ccccc1)C(=O)N1CCOCC1	0	0	0	0	0	-	-
CCOC(=O)N/N=C/c1ccc(N(CC)CC)cc1O	0	0	0	0	23	0	0
O=C1Nc2ccccc2Cc2ccccc21	0	0	0	0	20	0	0
C=CC[n+]1ccn(-c2nc3ccccc3nc2[N-]S(=O)(=O)c2cccs2)c1	0	45.6	0	0	0	-	-
CCOc1ccc(CCNC(=O)c2cc3sccc3n2Cc2ccccc2)cc1OCC	0	-	-	0	-	-	-
N#CCS(=O)(=O)c1cccc[n+]1[O-]	0	-	-	0	-	-	-
CC(C)(C)NC(=O)C(c1ccccn1)N(C(=O)c1csnn1)C1CCCCC1 (stereo unspecified)	0	0	0	0	0	-	-
CCOc1ccc2oc(=O)cc(C)c2c1	0	0	0	0	0	-	-
O=C(Nc1ccc(F)cc1)OCc1cn(Cc2ccccc2)nn1	0	-	-	0	-	-	-
COC(=O)c1cc2c(c3c4cc(OC)ccc4n(C(=O)c4ccccc4)c13)C(=O)N(Cc1ccco1)C2	0	-	-	0	-	-	-
C[C@H](CO)N1C[C@H](C)[C@@H](CN(C)S(C)(=O)=O)Oc2ccc(NC(=O)Nc3ccc(C(F)(F)F)cc3)cc2C1=O	0	0	0	0	0	-	-
COC(=O)C1=C(C(=O)OC)[C@@]2([C@H](Cc3ccc(C)cc3)Nc3ccccc3)C=C[C@@H]1O2	0	-	-	0	-	-	-
SMILES	DDE Tn7 FP inh	Neddylation inh	PKA-R2B act	Tn6 DDE FP	PKA-R1A activ	R1A FP artifact	PKA-R1A act conf	others
O=C(N/N=C/c1ccncc1)c1nc2ccccc2c(=O)[nH]1	0	0	0	0	0	-	-
Oc1ccc2ccccc2c1/C=N/n1cnnc1	0	0	0	0	19	0	0
COc1cc(/C=N/NC(=O)CCOc2ccccc2C)cc(Br)c1O	0	43	0	0	0	-	-	Neddyl inh conf=+
O=S(=O)(Nc1nc2ccccc2nc1Nc1ccc2c(c1)OCO2)c1ccc(F)cc1	0	37.9	0	0	0	-	-	Neddyl inh conf=0
Cc1cc(C(=O)COC(=O)c2ccc(CO)cc2)c(C)n1CC1COc2ccccc2O1 (stereo unspecified)	0	0	0	0	19	0	0
Cc1ccccc1S(=O)(=O)N1CCCc2nc(-c3ccccc3)ccc21	0	-	-	0	-	-	-
N#C/C(=C/c1ccco1)C(N)=S	0	64	0	0	19	0	0	Neddyl inh conf=0
C#CCN(Cc1ccco1)C(=O)c1nnc2c3cc(OC)ccc3n(S(=O)(=O)c3ccc(OC)cc3)c2n1	0	-	-	0	-	-	-
Cc1ccc(CC(=O)NCCc2ccc(S(N)(=O)=O)cc2)cc1	0	0	0	0	19	0	0
O=C1NCCc2c1[nH]c1ccc([N+](=O)[O-])cc21	0	0	0	0	19	0	0
CCCCCN1CCCCC(NC(=O)c2ccccc2OC)C1=O (stereo unspecified)	0	-	-	0	-	-	-
COc1cc(C(=O)NC2CCN(C)CC2)ccc1Nc1ncc2c(n1)N(CCc1ccccc1)CCC(=O)N2C	0	38.7	0	0	0	-	-	Neddyl inh conf=0
O=C(CSc1nnc(-c2cccnc2)n1-c1ccc(Cl)cc1)c1ccc2ccccc2c1	0	-	-	0	-	-	-
CC(C)[C@H](NC(=O)C1CC1)C(=O)N1CCC[C@H]1C(=O)NCc1ccccc1	0	-	-	0	-	-	-
C[C@H]1COc2cc(Br)ccc2S(=O)(=O)N1Cc1cn(CC2CCCCC2)nn1	0	-	-	0	-	-	-
Cc1cc(=O)oc2cc(OCC(=O)Nc3c(C)n(C)n(-c4ccccc4)c3=O)c(Cl)cc12	0	40	0	0	0	-	-	Neddyl inh conf=0
COC(=O)c1cccc(Cn2ccc3ccc(-c4ccc5ccn(C(=O)c6ccc(C)cc6)c5c4)cc32)c1	0	-	-	0	-	-	-
CN1CC(O)([C@H](Cc2ccccc2)NC(=O)OC(C)(C)C)OCC1C(=O)NCc1cccc2ccccc12 (stereo partly specified)	0	-	-	0	-	-	-
CN(C)c1cccc(C(=O)OCC(=O)N2CCc3ccccc3C2)c1	0	42	0	0	0	-	-	Neddyl inh conf=0
Cc1ccc(S(=O)(=O)N[C@H](C(=O)OCC(=O)NC(=O)Nc2ccc3c(c2)OCCO3)C(C)C)cc1	0	0	0	0	0	-	-
COc1cccc(CNCc2cc(OC)cc(OC)c2)c1	0	0	0	0	21	0	0
Cc1cc(NS(=O)(=O)c2ccc(NS(=O)(=O)c3ccc(Br)cc3)cc2)no1	0	57	0	0	0	-	-	Neddyl inh conf=+
COc1ccc(Cn2ccnc2)cc1Br	0	0	0	0	20	0	0
CN(C)CCCCOc1cccc(Br)c1	0	0	0	0	23	0	0
N/C(=N\O)c1ccccc1-n1cccc1	0	0	0	0	0	-	-
CC(=O)OCCc1[nH]c2ccccc2c1C	0	0	0	0	0	-	-
COCCCn1c(SCC(=O)NC2CCCC2)nnc1-c1ccco1	0	0	0	0	26	0	0

Compound activity: PubChem BioAssay, several laboratories
